# Assay outcomes (PubChem)
# Shown are actives, neighbours in structure and some others; about 2.5% of the full set was active somewhere.
# Pemphigus Ab inh = inhibitors of pemphigus antibody binding to human desmoglein-3 | binding (percent of control), % at 10 µM | DSG3-coupled beads, scFv-anti-DSG3-GFP binding, flow cytometry; stronger effect = lower value | P32926 | AID 588358 | hit rate 0.48% among 310,000;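 active means binding more than 3 SD below its plate's average and above zero; inconclusive means below that plate limit but binding exactly zero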
# TRPC4 block = inhibitors of mouse TRPC4 channel; AID 2247; B-score at 10 µM; hit rate 0.39% among 300,000; Q9QUQ5; HEK293 TRPC4beta/mu-opioid, DAMGO-evoked Fluo4 calcium flux; stronger effect = lower value;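 active means B-score over 3 SD under the library average, no early fluorescence shift, positive overall ratio signal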
#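 Assay system – HEK293 line stably carrying TRPC4beta and mu-opioid receptor · Doses – single dose · Detection – Fluo4 calcium-dye fluorescence, kinetic read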
# TRPC4 potent = allosterically enhances the mouse TRPC4 cation channel. Q9QUQ5. hit rate 0.42% among 310,000. B-score at 10 µM. HEK293 TRPC4beta/mu-opioid, DAMGO EC20, Fluo-4 Ca2+ flux; stronger effect = higher value;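 active means B-score of calcium response area above 5 SD of library B-scores, with initial fluorescence ratio within 5 SD of library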;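 further: B-score of integrated fluorescence ratio over time as area under calcium response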
# TRPC4 act = TRPC4 (mouse) channel activation; B-score at 10 µM; AID 2237; Q9QUQ5; HEK293 TRPC4beta/mu-opioid, Fluo4 calcium fluorescence; stronger effect = higher value; hit rate 0.49% among 310,000;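 active means B-score above 5 SD of library B-scores, and initial fluorescence ratio not above library mean plus 5 SD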;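 further: positive B-score marks a calcium rise read as TRPC4 activation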
#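 System: HEK293 cells stably co-expressing mouse TRPC4beta and mu-opioid receptor; Schedule: Fluo4 dye loading 45 min at room temperature, 110 s recording; Detection: Fluo4 fluorescence, kinetic; Evaluation: B-scored integrated calcium fluorescence ratio; Controls: buffer (low) and maximal DAMGO (high).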
# TRPC6 act = activators of mouse TRPC6 channel | hit rate 0.13% among 310,000 | Q61143 | B-score at 10 µM | HEK293-TRPC6 membrane potential dye fluorescence; stronger effect = higher value;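 active means B-score of the integrated fluorescence ratio above library mean plus 3 SD, and starting fluorescence ratio within library mean plus 5 SD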;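 further: higher score means more depolarization so channel activation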
# TRPC6 inh = blocks the mouse TRPC6 cation channel. Q61143. HEK293-TRPC6, membrane potential dye, ACh-evoked depolarization; stronger effect = lower value. B-score at 10 µM. hit rate 1.1% among 310,000. AID 2553;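 active means B-score under library mean minus 3 SD, initial fluorescence not abnormally high, positive integrated signal ratio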;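 further: B-score derived from integrated fluorescence ratio over the kinetic read; more negative B-score means stronger inhibition of depolarization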
# TRPC4 sel inh 2 = second check of whether TRPC6 inhibitors also affect mouse TRPC4; AID 2776; hit rate 42% among 920; shares compounds with TRPC6 inh; inhibition, % at 10 µM; HEK293 TRPC4/MOR, membrane potential dye fluorescence; channel activated by saturating DAMGO dose;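 active means compounds whose fluorescence signal differed from control wells by over 3 SD, either direction, in both duplicate plates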
# TRPC4 spec = mouse TRPC4 off-target activity of TRPC6 inhibitors | activity change, negative = inhibition, % at 10 µM | shares compounds with TRPC6 inh | HEK293 TRPC4/mu-opioid, membrane potential fluorescence | hit rate 61% among 920;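 active means rise or fall in signal beyond 3 SD of buffer-only wells in both replicate plates, either sign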;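 further: integrated kinetic ratio of fluorescence range over baseline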
# HEK293 MPD ctr 2-1 = parental HEK293 nonspecific activity of TRPC6 inhibitors, second screen; parental HEK293 membrane potential dye fluorescence; maximal acetylcholine challenge after compound addition; hit rate 31% among 920; shares compounds with TRPC6 inh; signal change vs control, % at 10 µM;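 active means membrane potential signal moving either way by over 3 SD of the maximum-effect control, in both duplicate plates, meaning non-specific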
# HEK293 MPD ctr-1 = parental HEK293 nonspecific activity of TRPC6 inhibitors. shares compounds with TRPC6 inh. parental HEK293 membrane potential dye fluorescence. membrane potential signal change, % at 10 µM. hit rate 60% among 920. AID 2780;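 active means membrane potential signal shifting up or down by more than 3 SD of buffer-only wells, on both duplicate plates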
# HEK293 MPD ctr-2 = checks TRPC6 modulator effects in parental HEK293 cells; membrane potential dye fluorescence; membrane potential signal change, % at 10 µM; AID 488924; shares compounds with TRPC6 inh; hit rate 51% among 2,400;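 active means membrane potential signal moves up or down beyond 5 SD from buffer-only wells, on both duplicate plates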
# HEK293 MPD ctr 2-2 = parental HEK293 nonspecific activity of TRPC6 modulators, second screen. shares compounds with TRPC6 inh. membrane potential dye fluorescence; after compound, maximal acetylcholine stimulation. inhibition, % at 10 µM. hit rate 14% among 2,400;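 active means membrane potential signal drops by more than 5 SD from the mean control signal, in both duplicate plates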;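 further: plate controls were acetylcholine ECmax control wells for no effect and buffer only wells for full effect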
# TRPC4/MOR mod = tests whether TRPC6 modulators also affect mouse TRPC4; percent change from control (negative = decrease, positive = increase), % at 10 µM; HEK293 TRPC4/mu-opioid, membrane potential fluorescence; AID 488927; hit rate 69% among 2,400; shares compounds with TRPC6 inh;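 active means membrane potential signal moved up or down beyond 5 SD of buffer control wells, in both duplicate plates, actives on both sides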;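 further: plate controls were assay buffer wells for no effect and DAMGO maximal-effect wells for full effect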
# TRPC4/MOR inh 2 = second selectivity test of TRPC6 modulators against mouse TRPC4. shares compounds with TRPC6 inh. HEK293 TRPC4/mu-opioid, membrane potential dye fluorescence; stimulated with maximal-effect DAMGO. inhibition, % at 10 µM. hit rate 55% among 2,400. AID 488928;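 active means drop in membrane potential signal beyond 5 SD of the control wells in both duplicate plates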;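 further: TRPC4 counter screen for TRPC6 hits run under conditions tuned for TRPC6 not TRPC4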
# TRPC6 block conf = mouse TRPC6 inhibitor confirmation | HEK293-TRPC6, membrane potential dye, ACh-evoked depolarization | shares compounds with TRPC6 inh | inhibition, % at 10 µM | hit rate 43% among 3,300 | AID 488960;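 active means fluorescence ratio falls more than 5 SD below the full-stimulation control mean, in both duplicate runs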;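 further: integrated fluorescence ratio of peak minus minimum over baseline after agonist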
# TRPC6 act conf = confirmation of mouse TRPC6 activators | activation, % at 10 µM | AID 488961 | hit rate 11% among 2,800 | HEK293-TRPC6 membrane potential dye fluorescence, FDSS | shares compounds with TRPC6 inh;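 active means ratio signal rise beyond 5 SD above unstimulated control wells' mean, seen in both duplicate runs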;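 further: plate controls were buffer EC0 wells for no effect and acetylcholine ECmax response for full effect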
# An asterisk follows results filed as active; i = inactive; u = inconclusive; x = no result given.
SMILES,Pemphigus Ab inh,TRPC4 block,TRPC4 potent,TRPC4 act,TRPC6 act,TRPC6 inh,HEK293 MPD ctr-2,HEK293 MPD ctr 2-2,TRPC4/MOR mod,TRPC4/MOR inh 2,TRPC6 block conf,TRPC6 act conf,others
CCC1CCCCN1S(=O)(=O)c1ccc(NC(=O)C2CCCO2)cc1 (configuration not stated),x,i,i,i,i,i,x,x,x,x,x,x,
CC(C)c1ccc(NC2CCCN(C(=O)c3cnc4ccccn4c3=O)C2)cc1 (configuration not stated),101,i,i,i,i,-7*,x,x,x,x,i,i,TRPC4 sel inh 2=i;TRPC4 spec=i;HEK293 MPD ctr 2-1=i;HEK293 MPD ctr-1=i
CC(C)c1ccc(N2C(=NC(=O)C3CCCO3)SC3CS(=O)(=O)CC32)cc1 (configuration not stated),102,i,i,i,i,i,x,x,x,x,x,x,
CCCCOC(=O)/C(=C/c1cn(C)c2ccccc12)NC(=O)c1ccc(OC)cc1,112,i,i,i,i,i,x,x,x,x,x,x,
N#CC1=C(N)Oc2cc(N)ccc2C1c1ccc(Cl)cc1 (configuration not stated),93,i,i,i,12*,i,i,i,i,i,i,i,
Nc1nnc(CSCc2cccc(Br)c2)s1,114,i,i,i,i,i,x,x,x,x,x,x,
CCOc1cc(OCC)c(C(C)=O)cc1OCC,108,x,x,x,x,x,x,x,x,x,x,x,
O=c1c2ccccc2nc(SCc2ccc([N+](=O)[O-])cc2)n1CCCO,89,-6*,i,i,i,-5.5*,i,i,i,84%*,i,i,
O=S(=O)(Nc1ccc(S(=O)(=O)N2CCCC2)cc1)c1ccc(F)cc1F,97,x,x,x,x,x,x,x,x,x,x,x,
CN(C)CCOC1c2ccccc2CSc2ccccc21 (configuration not stated),117,i,i,i,i,-7.8*,x,x,x,x,53%*,x,TRPC4 sel inh 2=i;TRPC4 spec=5.7%*;HEK293 MPD ctr 2-1=40%*;HEK293 MPD ctr-1=6.8%*
CCN(CC)c1ccc(NC(=O)CNCc2ccccc2Cl)c(C)c1,99,i,i,i,i,i,x,x,x,x,x,x,
CCOC(=O)N1CCN(C(=O)CSc2nc3ccccc3c(=O)n2-c2ccccc2)CC1,107,i,i,i,17*,i,118%*,i,30%*,i,x,172%*,
COC(=O)c1oc2ccc(Br)cc2c1NC(=O)CN1CCN(C)CC1,104,i,i,i,i,-5.5*,i,i,-16%*,52%*,48%*,i,
CCc1ccccc1NS(=O)(=O)c1ccc2[nH]cc(C(=O)NCc3ccco3)c(=O)c2c1,104,i,i,i,i,-5*,i,i,i,i,i,i,
COc1ccc(CCn2c(=N)c(C(=O)N3CCN(C)CC3)cc3c(=O)n4ccccc4nc32)cc1,111,i,i,i,i,-7.2*,-274%*,84%*,-50%*,62%*,68%*,i,
CN1CCN(/N=C/c2ccc(N(c3ccccc3)c3ccccc3)cc2)CC1,x,i,i,i,i,i,x,x,x,x,x,x,
CC(=O)N1CCN(c2ccc(N=Cc3c(O)n(Cc4ccccc4)c(=O)[nH]c3=O)cc2)CC1,100,i,i,i,i,-5.6*,188%*,i,-24%*,i,i,i,
CC(=O)Nc1cccn(Cc2c(Cl)cccc2Cl)c1=O,102,i,i,i,i,i,x,x,x,x,x,x,
CCCCN(C)CCNC(=O)c1nn(-c2ccc(OC)cc2)c(=O)c2c1c1ccccc1n2C,108,i,i,i,i,-5.7*,i,i,-16%*,68%*,i,i,
Cn1c(-c2ccc3c(c2)OCO3)cnc1NCc1ccccc1,98,i,i,i,i,-5.8*,i,i,i,56%*,36%*,i,
Cc1ccc(Cl)cc1N1CCN(CC(=O)Nc2ccc(CN3CCCCC3)cc2)CC1,110,i,i,i,i,-5.5*,152%*,i,19%*,76%*,44%*,x,
O=C(CNC(=O)c1ccc2ccccc2c1)NCc1ccccc1F,x,i,i,i,i,i,x,x,x,x,x,x,
CN(C)C=NCCn1c(N2CCOCC2)nc2c1c(=O)n(C)c(=O)n2C,98,i,i,i,i,-7.1*,-274%*,i,-44%*,35%*,i,i,
COc1ccc(N2CCc3c(C)nc4c(OC)cc(OC)cc4c32)cc1,x,i,i,i,i,-5.7*,-173%*,76%*,-24%*,56%*,55%*,i,
OCC1(CC2CCCCO2)CCN(Cc2cccc(O)c2)CC1 (configuration not stated),112,i,i,i,i,i,x,x,x,x,x,x,
CCCCc1nnc(NC(=O)CSc2nc(O)c(Cc3ccccc3)c(=O)[nH]2)s1,102,i,i,i,i,i,x,x,x,x,x,x,
CN1CCN(/N=C/c2ccc(N(C)c3ccccc3)cc2)CC1,101,i,i,i,i,-7.1*,i,i,-12%*,56%*,63%*,i,
